Measurements taken from ChEMBL document CHEMBL3286393 (J Med Chem, 2014).
pIC50: −log10 of the molar value. One block for each molecule: values may come before it.

Columns and labels:
Monocyte [1] = experiment: Inhibition of 11-HETE formation in LPS-stimulated human monocytes preincubated for 15 mins before arachidonic acid substrate addition measured after 30 mins by UPLC-MS/MS analysis; format: functional, cell-based
Procedure, shortened: (§1)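 Fresh human monocytes (adherence-isolated, >85% CD14+; 5 × 10⁶/well) primed with LPS 1 μg/mL for 24 h. Washed, 15 min preincubation, then 2.5 μM A23187 plus 20 μM arachidonic acid for 30 min. Eicosanoids extracted and measured by UPLC-MS/MS, normalized to PGB1 as relative intensities. Two to three independent experiments.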

[2] = target: T1, Polyunsaturated fatty acid lipoxygenase ALOX15 (Homo sapiens, UniProt P16050); experiment: Inhibition of 15-LO-mediated 15-HETE formation in LPS-stimulated human monocytes preincubated for 15 mins before arachidonic acid substrate addition measured after 30 mins by UPLC-MS/MS analysis; format: cell-based
T1 sequence (P16050 whole entry): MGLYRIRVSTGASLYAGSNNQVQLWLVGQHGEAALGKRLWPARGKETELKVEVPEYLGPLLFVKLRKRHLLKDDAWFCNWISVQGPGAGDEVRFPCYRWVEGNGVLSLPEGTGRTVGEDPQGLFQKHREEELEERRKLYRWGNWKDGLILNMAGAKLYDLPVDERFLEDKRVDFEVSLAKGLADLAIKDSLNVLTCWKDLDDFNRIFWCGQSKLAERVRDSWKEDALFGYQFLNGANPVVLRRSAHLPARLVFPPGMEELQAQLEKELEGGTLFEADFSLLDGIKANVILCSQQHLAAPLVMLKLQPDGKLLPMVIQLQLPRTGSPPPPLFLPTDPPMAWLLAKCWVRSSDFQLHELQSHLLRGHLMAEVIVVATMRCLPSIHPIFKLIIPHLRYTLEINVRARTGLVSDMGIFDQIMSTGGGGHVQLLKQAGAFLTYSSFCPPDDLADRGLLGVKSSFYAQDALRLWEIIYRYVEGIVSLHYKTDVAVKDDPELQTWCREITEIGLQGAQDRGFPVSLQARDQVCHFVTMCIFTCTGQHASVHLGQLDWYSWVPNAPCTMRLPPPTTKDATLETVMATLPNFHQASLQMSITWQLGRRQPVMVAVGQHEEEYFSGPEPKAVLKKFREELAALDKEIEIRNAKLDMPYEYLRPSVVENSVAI

Monocyte [3] = experiment: Inhibition of thromboxane B2 formation in LPS-stimulated human monocytes preincubated for 15 mins before arachidonic acid substrate addition measured after 30 mins by UPLC-MS/MS analysis; format: functional, cell-based; procedure, shortened: as §1
[4] = target: Prostaglandin G/H synthase 1 (Homo sapiens, UniProt P23219); experiment: Inhibition of COX1-mediated […] in human platelets assessed as residual activity by measuring formation of 12-HHT from arachidonic acid preincubated at 10 uM for 5 mins measured after 5 mins by RP-HPLC analysis relative to control; values are per cent of control
Mus musculus [5] = experiment: Antiinflammatory activity in zymosan-induced peritonitis CD1 mouse model assessed as suppression of LTB4 level at 10 mg/kg, ip administered 30 mins before challenge measured 4 hrs post zymosan challenge relative to control
Mus musculus [6] = experiment: Antiinflammatory activity in zymosan-induced peritonitis CD1 mouse model assessed as suppression of LTC4 level at 10 mg/kg, ip administered 30 mins before challenge measured 30 mins post zymosan challenge relative to control; format: functional; settings: route intraperitoneal
Procedure, shortened: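 Male CD-1 mice (33−39 g, 8−9 weeks; n = 5−11 per group) dosed ip in 0.5 mL 0.9% saline with 2% DMSO 30 min before ip zymosan (0.5 mL of 2 mg/mL in saline). Killed by CO2 30 min after zymosan, peritoneum lavaged with 3 mL cold PBS pH 7.4. Cysteinyl-LTs in exudate supernatant by enzyme immunoassay; % inhibition vs vehicle.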

[7] = target: T2, Prostaglandin G/H synthase 2 (Homo sapiens, UniProt P35354); experiment: Inhibition of COX2-mediated PGF2alpha formation in LPS-stimulated human monocytes preincubated for 15 mins before arachidonic acid substrate addition measured after 30 mins by UPLC-MS/MS analysis; format: cell-based
T2 sequence (P35354 whole entry): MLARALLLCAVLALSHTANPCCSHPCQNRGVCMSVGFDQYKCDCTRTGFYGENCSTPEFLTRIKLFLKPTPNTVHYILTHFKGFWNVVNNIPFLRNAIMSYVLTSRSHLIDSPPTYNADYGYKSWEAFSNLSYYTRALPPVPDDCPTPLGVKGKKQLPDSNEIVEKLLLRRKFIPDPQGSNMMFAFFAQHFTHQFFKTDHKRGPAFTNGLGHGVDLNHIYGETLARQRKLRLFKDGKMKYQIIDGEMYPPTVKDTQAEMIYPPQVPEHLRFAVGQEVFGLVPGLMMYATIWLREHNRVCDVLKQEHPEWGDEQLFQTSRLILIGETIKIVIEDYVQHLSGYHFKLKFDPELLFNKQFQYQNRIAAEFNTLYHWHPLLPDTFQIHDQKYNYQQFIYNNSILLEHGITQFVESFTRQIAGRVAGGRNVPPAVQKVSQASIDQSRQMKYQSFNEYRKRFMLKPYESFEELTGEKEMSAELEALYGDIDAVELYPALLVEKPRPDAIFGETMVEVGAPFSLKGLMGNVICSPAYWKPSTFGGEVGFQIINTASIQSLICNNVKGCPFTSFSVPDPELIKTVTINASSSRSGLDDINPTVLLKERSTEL

Mus musculus [8] = experiment: Antiinflammatory activity in zymosan-induced peritonitis CD1 mouse model assessed as suppression of neutrophil infiltration at 10 mg/kg, ip administered 30 mins before challenge measured 4 hrs post zymosan challenge relative to control; format: functional; settings: route intraperitoneal
Procedure, shortened: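 Zymosan peritonitis in male CD-1 mice (n = 5−11): ip dose in 2% DMSO/saline 30 min before ip zymosan. Peritoneal lavage with 3 mL cold PBS at 4 h. Exudate cells counted by light microscopy in a Burker chamber after trypan blue staining; % inhibition vs vehicle.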

Chain of Prostaglandin G/H synthase 1 (P23219 whole entry): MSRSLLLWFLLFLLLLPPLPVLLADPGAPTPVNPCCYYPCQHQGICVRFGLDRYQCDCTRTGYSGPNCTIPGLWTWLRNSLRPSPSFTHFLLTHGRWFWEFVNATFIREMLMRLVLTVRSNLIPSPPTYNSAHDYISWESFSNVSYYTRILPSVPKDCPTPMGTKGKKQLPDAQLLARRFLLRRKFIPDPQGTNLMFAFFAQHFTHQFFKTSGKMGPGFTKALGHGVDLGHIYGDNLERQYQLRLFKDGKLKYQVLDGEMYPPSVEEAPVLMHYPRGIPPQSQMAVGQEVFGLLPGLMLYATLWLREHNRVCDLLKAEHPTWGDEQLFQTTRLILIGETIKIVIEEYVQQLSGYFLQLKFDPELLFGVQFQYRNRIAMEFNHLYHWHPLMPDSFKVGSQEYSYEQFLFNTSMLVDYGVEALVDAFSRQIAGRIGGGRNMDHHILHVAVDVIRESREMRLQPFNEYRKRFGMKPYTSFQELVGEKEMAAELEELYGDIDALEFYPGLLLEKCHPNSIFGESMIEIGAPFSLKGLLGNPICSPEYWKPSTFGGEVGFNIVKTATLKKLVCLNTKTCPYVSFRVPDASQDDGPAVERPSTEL

pIC50 (Monocyte [1]): 5.92 | pIC50 [2]: 5.92 | pIC50 (Monocyte [3]): 5.92
Compound: COc1cc(/C=C/C(=O)CC(=O)/C=C/c2ccc(O)c(OC)c2)ccc1O [CURCUMIN]

residual activity [4]: 82.3%
Compound: COc1cc(/C=C/c2cc(/C=C/c3ccc(O)c(OC)c3)[nH]n2)ccc1O [CURCUMIN PYRAZOLE]

pIC50 [7]: < 5.00
Compound: COc1cc(/C=C/c2cc(/C=C/c3cc(CC=C(C)C)c(O)c(OC)c3)[nH]n2)cc(CC=C(C)C)c1O
inhibition in vivo at 10 mg/kg (Mus musculus [5]): 61% | inhibition in vivo at 10 mg/kg (Mus musculus [6]): 92% | inhibition in vivo at 10 mg/kg (Mus musculus [8]): 75%
